Each compound was assayed on Cavia porcellus (assay: Relative potency against bronchoconstrictions, induced by intravenous administration of histamine at doses […] in guinea pig.).
Assay type: functional
How it was run: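 Anesthetized guinea pigs (intraperitoneal urethane), curarized with iv gallamine; modified Konzett-Rossler set-up. Bronchoconstriction provoked by iv histamine or serotonin at 5.6-22.5 μg/kg, doses giving a 20 to 50 cm water rise in tracheal pressure; 12 s iv injections repeated every 5 min. Test compounds given iv. Broncholytic activity scored in at least four animals per spasmogen per dose level, expressed as potency relative to l-PGE₂.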
Compound CCCCC[C@H](O)/C=C/[C@H]1C(SCC(C)O)CC(=O)[C@@H]1C/C=C\CCCC(=O)OC (some centres undefined) has a Relative potency of 2.
In the case of CCCCC[C@@H](O)/C=C/[C@H]1[C@H](SCCO)CC(=O)[C@@H]1C/C=C\CCCC(=O)OC, the Relative potency is reported as 19.
For CCCCC[C@H](O)/C=C/[C@H]1[C@@H](SCCO)CC(=O)[C@@H]1C/C=C\CCCC(=O)OC, the Relative potency was 10.
CCCCC[C@H](O)/C=C/[C@H]1C(SCC)CC(=O)[C@@H]1C/C=C\CCCC(=O)OC (some centres undefined) gave a Relative potency of 1.
In the case of CCCCC[C@H](O)/C=C/[C@H]1C(SCC(=O)O)CC(=O)[C@@H]1C/C=C\CCCC(=O)OC (some centres undefined), the Relative potency is reported as 0.1.
Work on CCCCC[C@H](O)/C=C/[C@H]1C(SCCCO)CC(=O)[C@@H]1C/C=C\CCCC(=O)OC (some centres undefined) yielded a Relative potency of 0.8.
Work on CCCCC[C@H](O)/C=C/[C@H]1C(SCCN(CC)CC)CC(=O)[C@@H]1C/C=C\CCCC(=O)OC (some centres undefined) yielded a Relative potency of 22.
CCCCC[C@H](O)/C=C/[C@H]1C(SCCN(C)C)CC(=O)[C@@H]1C/C=C\CCCC(=O)OC (some centres undefined) was tested, and the Relative potency was 14.
With CCCCC[C@H](O)/C=C/[C@H]1C(SCCS)CC(=O)[C@@H]1C/C=C\CCCC(=O)OC (some centres undefined) the Relative potency was 0.4.
CCCCC[C@H](O)/C=C/[C@H]1C(Sc2cccc(O)c2)CC(=O)[C@@H]1C/C=C\CCCC(=O)OC (some centres undefined) showed a Relative potency of 0.2.
For CCCCC[C@H](O)/C=C/[C@H]1C(SCCC)CC(=O)[C@@H]1C/C=C\CCCC(=O)OC (some centres undefined), the Relative potency was less than 0.2.
In the case of CCCCC[C@H](O)/C=C/[C@H]1C(SCC(=O)OCC)CC(=O)[C@@H]1C/C=C\CCCC(=O)OC (some centres undefined), the Relative potency is reported as 3.
For CCCCC[C@H](O)/C=C/C1CCC(=O)[C@@H]1C/C=C\CCCC(=O)O (some centres undefined), the Relative potency was 92.
CCCCC[C@H](O)/C=C/[C@H]1C(SCCO)CC(=O)[C@@H]1CCCCCCC(=O)O (some centres undefined) showed a Relative potency of 104.
Compound CCCCCC(O)CSC1CC(=O)[C@H](C/C=C\CCCC(=O)OC)[C@H]1/C=C/[C@H](O)CCCCC (some centres undefined) has a Relative potency of less than 0.2.
CCCCC[C@H](O)/C=C/[C@H]1C(SCCN)CC(=O)[C@@H]1C/C=C\CCCC(=O)OC (some centres undefined) was tested, and the Relative potency was 0.3.
Work on CCCCC[C@H](O)/C=C/[C@H]1C(SCCCS)CC(=O)[C@@H]1C/C=C\CCCC(=O)OC (some centres undefined) yielded a Relative potency of 9.
With CCCCC[C@H](O)/C=C/[C@H]1[C@H](SCCO)CC(=O)[C@@H]1C/C=C\CCCC(=O)O the Relative potency was 55.
In the case of CCCCC[C@H](O)/C=C/[C@H]1C(SCC(O)CO)CC(=O)[C@@H]1C/C=C\CCCC(=O)OC (some centres undefined), the Relative potency is reported as 11.
CCCCC[C@H](O)/C=C/[C@H]1[C@H](SCCO)CC(=O)[C@@H]1C/C=C\CCCC(=O)OC gave a Relative potency of 100.
For CCCCC(O)C/C=C/[C@H]1[C@H](SCCO)CC(=O)[C@@H]1CCCCCCC(=O)O (mixture of isomers), the Relative potency was 24.
CCCCCC(C)(O)/C=C/[C@H]1[C@H](SCCO)CC(=O)[C@@H]1CCCCCCC(=O)O (mixture of isomers) was tested, and the Relative potency was 16.
CCCCC(C)(O)C/C=C/[C@H]1[C@H](SCCO)CC(=O)[C@@H]1C/C=C\CCCC(=O)OC (mixture of isomers) showed a Relative potency of 109.
For CCCCCC/C=C/[C@H]1[C@H](SCCO)CC(=O)[C@@H]1C/C=C\CCCC(=O)OC (racemic), the Relative potency was 14.
With CCCCC[C@H](O)/C=C/[C@H]1[C@H](OCCO)CC(=O)[C@@H]1CCCCCCC(=O)O (racemic) the Relative potency was 14.
For CCCCC[C@H](O)/C=C/[C@H]1[C@H](OCCO)CC(=O)[C@@H]1C/C=C\CCCC(=O)OC (racemic), the Relative potency was 3.
With CCCCC[C@H](O)/C=C/[C@H]1[C@H](SCCO)CC(=O)[C@@H]1C/C=C\CCCC(=O)OC (racemic) the Relative potency was 30.
CCCCC[C@@H](O)/C=C/[C@H]1[C@@H](SCCO)CC(=O)[C@@H]1C/C=C\CCCC(=O)OC (racemic) was tested, and the Relative potency was 6.
With CCCCC[C@H](O)/C=C/[C@H]1[C@H](O)CC(=O)[C@@H]1C/C=C\CCCC(=O)O [DINOPROSTONE] the Relative potency was 570.
